Experimental data taken from ChEMBL document CHEMBL4373650, “Synthesis, conformational preferences, and biological activity of conformational analogues of the microtubule-stabilizing agents, (-)-zampanolide and (-)-dactylolide” (Medchemcomm, 2019).

Legend:
Tubulin (Homo sapiens) [1] = target: T1, Tubulin (Homo sapiens) (UniProt P68371+Q9H4B7+P0DPH7+P68366+Q13509+Q71U36+P04350+Q3ZCM7+P07437+P68363+Q9BQE3+Q6PEY2+Q13885+Q9BVA1+Q9BUF5); test: Induction of microtubule stabilization in human PC3 cells assessed as inhibition of cell growth incubated for 72 hrs by Celltiter reagent-based assay
In short: (§1)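 Cells kept in DMEM with 10% fetal bovine serum. Exposed to serial dilutions of each compound for 3 days, then growth read with CellTiter reagent and GI50 determined. Each compound first run as a 10-dose dilution series, then as narrower replicate 6-dose series, each a separate experiment.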

Tubulin (Homo sapiens) [2] = target: T1, Tubulin (Homo sapiens); test: Induction of microtubule stabilization in human A549 cells assessed as inhibition of cell growth incubated for 72 hrs by Celltiter reagent-based assay; in short: as §1
Tubulin (Homo sapiens) [3] = target: T1, Tubulin (Homo sapiens); test: Induction of microtubule stabilization in human 1A9 cells assessed as inhibition of cell growth incubated for 72 hrs by Celltiter reagent-based assay; in short: as §1

| SMILES | GI50 (Tubulin (Homo sapiens) [1]) | GI50 (Tubulin (Homo sapiens) [2]) | GI50 (Tubulin (Homo sapiens) [3]) |
| --- | --- | --- | --- |
| C=C1C[C@@H]2C/C=C/C(=O)C/C(C)=C\C=C\C(=O)O[C@H]([C@H](O)NC(=O)/C=C\C=C\C)C/C(C)=C/[C@H](C1)O2 | 3.2 nM | 5.2 nM | 2.1 nM |
| C/C1=C/C=C/C(=O)O[C@H](C=O)C/C=C/[C@@H]2CCC[C@H](C/C=C/C(=O)C1)O2 | > 30000 nM | > 30000 nM | > 30000 nM |
| C/C1=C/C=C/C(=O)O[C@H](CO)C/C=C/[C@@H]2CCC[C@H](C/C=C/C(=O)C1)O2 | > 30000 nM | > 30000 nM | > 30000 nM |

Further compounds by falling GI50 (Tubulin (Homo sapiens) [1]), results first:

| GI50 (Tubulin (Homo sapiens) [1]) | GI50 (Tubulin (Homo sapiens) [2]) | GI50 (Tubulin (Homo sapiens) [3]) | SMILES |
| --- | --- | --- | --- |
| 460 nM | 950 nM | 620 nM | C=C1C[C@@H]2C/C=C/C(=O)C/C(C)=C\C=C\C(=O)O[C@H](C=O)C/C(C)=C/[C@H](C1)O2 |
| 56 nM | 180 nM | 120 nM | C/C=C/C=C\C(=O)NC(O)[C@@H]1C/C=C/[C@@H]2CCC[C@H](C/C=C/C(=O)C/C(C)=C\C=C\C(=O)O1)O2 (stereo partly drawn) |
| 4.6 nM | 6 nM | 5.2 nM | CC(=O)O[C@H]1C(=O)[C@@]2(C)[C@H]([C@H](OC(=O)c3ccccc3)[C@]3(O)C[C@H](OC(=O)[C@H](O)[C@@H](NC(=O)c4ccccc4)c4ccccc4)C(C)=C1C3(C)C)[C@]1(OC(C)=O)CO[C@@H]1C[C@@H]2O |
